Test results as given in ChEMBL document CHEMBL3526126, “Amide hydrolysis of a novel chemical series of microsomal prostaglandin E synthase-1 inhibitors induces kidney toxicity in the rat” (Drug Metab Dispos, 2013).
Each block holds one compound with its values, some of them ahead of it.

Tests used:
[1] = AUC (0 to 24 hrs) in Wistar Hannover rat at 200 umol/kg, po qd measured on day 1; details: plasma
[2] = system: Rattus norvegicus; test: Toxicity in Wistar Hannover rat kidney assessed as increase in plasma urea level at >= 500 to 1000 umol/kg, po qd administered for 7 days measured on day 7; type: organism-based; details: in vivo, 168 h
Method in brief: (§1)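 Wistar Hannover rats, about 8 weeks old, were acclimatized about 2 weeks and randomized by body weight. Dosing was by oral gavage (10 ml/kg) once daily for 7 days, with vehicle controls. At the end of dosing, plasma (lithium heparin) was taken from the orbital plexus under isoflurane/oxygen anaesthesia, and urea and creatinine were measured.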

[3] = system: Rattus norvegicus; test: Toxicity in Wistar Hannover rat kidney assessed as crystals in urine at 76 to 230 umol/kg, po qd administered for 7 days measured on day 7 by hematoxylin/eosin staining-based light microscopic analysis; type: organism-based; details: in vivo, 168 h
[4] = Drug metabolism in Sprague-Dawley rat hepatocytes assessed as amide hydrolysis at 1 to 10 uM by LC-MS analysis; type: ADME, cell-based, Hepatocyte
Method in brief: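 Hepatocytes at 1 × 10^6 cells/ml in William's medium incubated at 37°C with gentle shaking under 5% CO2. Substrate was at […]. Metabolites were analysed by LC-MS.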

[5] = Cmax in Wistar Hannover rat at 70 umol/kg, po qd measured on day 1; details: in vivo
[6] = Cmax in Sprague-Dawley rat at 70 umol/kg, po qd administered for 7 days measured on day 7; type: ADME, organism-based; set-up: dose 70 umol/kg, route oral; details: in vivo
Method in brief: (§2)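 Toxicity study 2: 2 female satellite rats per dose group. Dosing was once daily by oral gavage (10 ml/kg) for 7 days. Tail-vein EDTA blood was taken at 2, 4, 6, 7 and 24 h on day 1 and on day 7, then chilled and centrifuged to plasma. Parent and M1 were quantified by LC-MS/MS, with M1 measured in negative electrospray mode.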

[7] = AUC (0 to 24 hrs) in Sprague-Dawley rat at 70 umol/kg, po qd administered for 7 days measured on day 7; type: ADME, organism-based; set-up: time < 24 hr, dose 70 umol/kg, route oral; details: plasma
Method in brief: as §2

[8] = AUC (0 to 24 hrs) in Sprague-Dawley rat at 200 umol/kg, po qd administered for 7 days measured on day 7; type: ADME, organism-based; set-up: dose 200 umol/kg, time < 24 hr, route oral; details: plasma
Method in brief: as §2

[9] = system: Rattus norvegicus; test: Toxicity in Wistar Hannover rat kidney assessed as increase in plasma creatinine level at >= 500 to 1000 umol/kg, po qd administered for 7 days measured on day 7; type: organism-based; details: in vivo, 168 h
Method in brief: as §1

[10] = AUC (0 to 24 hrs) in Wistar Hannover rat at 70 umol/kg, po qd measured on day 1; details: plasma
[11] = system: Rattus norvegicus; test: Toxicity in Wistar Hannover rat kidney assessed as pathophysiological changes at 70 to 500 umol/kg, po qd administered for 7 days measured on day 7; details: in vivo, 168 h
[12] = Cmax in Wistar Hannover rat at 200 umol/kg, po qd measured on day 1; details: in vivo
[13] = Cmax in Sprague-Dawley rat at 200 umol/kg, po qd administered for 7 days measured on day 7; type: ADME, organism-based; set-up: dose 200 umol/kg, route oral; details: in vivo
Method in brief: as §2

[14] = Cmax in Sprague-Dawley rat at 170 umol/kg, po qd administered for 7 days measured on day 7; type: ADME, organism-based; set-up: dose 170 umol/kg, route oral; details: in vivo
Method in brief: as §2

[15] = AUC (0 to 24 hrs) in Sprague-Dawley rat at 170 umol/kg, po qd administered for 7 days measured on day 7; type: ADME, organism-based; set-up: time < 24 hr, dose 170 umol/kg, route oral; details: plasma
Method in brief: as §2

[16] = AUC (0 to 24 hrs) in Sprague-Dawley rat at 500 umol/kg, po qd administered for 7 days measured on day 7; type: ADME, organism-based; set-up: dose 500 umol/kg, time < 24 hr, route oral; details: plasma
Method in brief: as §2

[17] = AUC (0 to 24 hrs) in Wistar Hannover rat at 500 umol/kg, po qd measured on day 1; details: plasma
[18] = AUC (0 to 24 hrs) in Wistar Hannover rat at 170 umol/kg, po qd measured on day 1; details: plasma
[19] = system: Rattus norvegicus; test: Toxicity in Wistar Hannover rat kidney assessed as crystals in urine at 500 umol/kg, po qd administered for 7 days measured on day 7; type: organism-based; details: in vivo, 168 h
[20] = Cmax in Wistar Hannover rat at 500 umol/kg, po qd measured on day 1; details: in vivo
[21] = target: T1, Prostaglandin E synthase (Homo sapiens, UniProt O14684); test: Inhibition of human mPGES-1 by whole blood assay
T1 sequence (O14684 whole entry): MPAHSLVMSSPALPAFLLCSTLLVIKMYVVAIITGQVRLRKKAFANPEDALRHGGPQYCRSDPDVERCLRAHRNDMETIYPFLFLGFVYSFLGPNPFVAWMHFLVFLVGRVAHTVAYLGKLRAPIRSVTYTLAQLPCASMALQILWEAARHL

[22] = Cmax in Sprague-Dawley rat at 500 umol/kg, po qd administered for 7 days measured on day 7; type: ADME, organism-based; set-up: dose 500 umol/kg, route oral; details: in vivo
Method in brief: as §2

[23] = Cmax in Wistar Hannover rat at 170 umol/kg, po qd measured on day 1; details: in vivo
[24] = system: Hepatocyte; test: Drug level in Sprague-Dawley rat hepatocytes treated with AZ'7847 at 1 to 10 uM by LC-MS analysis; type: ADME, cell-based
Method in brief: (§3)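 Metabolic profiling in rat hepatocytes at 1 × 10^6 cells/ml in William's medium, shaken gently at 37°C under 5% CO2. Substrate was tested at two concentrations (1 and 10). For radio detection, a 14C-labelled substrate was separated on an Atlantis T3 column (1 ml/min) with a 1:20 split to the MS and a flow scintillation monitor.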

[25] = system: Rattus norvegicus; test: Drug level in Wistar Hannover rat treated with [14C]-AZ'7847 at 500 umol/kg, po qd administered for 7 days measured on day 7 by radio monitoring method; type: ADME, organism-based; details: in vivo, 168 h
[26] = system: Hepatocyte; test: Drug level in Sprague-Dawley rat hepatocytes treated with AZ'7847 at 1 to 10 uM by radio monitoring method; type: ADME, cell-based
Method in brief: as §3

AUC(0-t) at 24 h [1]: 970 µM·h
Drug metabolism [4]: metabolite_not_detected
Cmax [5]: 50 µM
Cmax [6]: 50 µM
AUC at 24 h [7]: 550 µM·h
AUC at 24 h [8]: 1070 µM·h
AUC(0-t) at 24 h [10]: 610 µM·h
Cmax [12]: 90 µM
Cmax [13]: 110 µM
SMILES: COc1cc(C(=O)NS(=O)(=O)c2ccccc2S(N)(=O)=O)ccc1C#CC1CC1
Activity [2]: Non-toxic
Activity [3]: Non-toxic
Activity [9]: Non-toxic
Activity [11]: Non-toxic

Cmax [14]: 190 µM
AUC at 24 h [15]: 1600 µM·h
Drug metabolism [4]: metabolite_not_detected
AUC at 24 h [16]: 3010 µM·h
AUC(0-t) at 24 h [17]: 3410 µM·h
AUC(0-t) at 24 h [18]: 1260 µM·h
Cmax [20]: 300 µM
IC50 [21]: > 2000 nM
Cmax [22]: 320 µM
Cmax [23]: 170 µM
SMILES: CC(C)C#Cc1ccc(C(=O)NS(=O)(=O)c2ccccc2S(N)(=O)=O)cc1OCCC(F)(F)F
Activity [2]: Non-toxic
Activity [19]: Toxic
Activity [9]: Non-toxic
Activity [11]: Non-toxic

Drug metabolism [24]: metabolite_detected
Drug metabolism [25]: metabolite_detected
Drug metabolism [26]: metabolite_detected
SMILES: O=[14C](O)c1ccc(C#Cc2ccccc2)cc1
